# Compound activity deposited in PubChem BioAssay by Johns Hopkins Ion Channel Center.
# Rows were chosen to be rich in hits. Some 3.5% of all compounds tested hit in one or more screens of this group.
# RGS4 act – RGS4 potentiators or activators, primary screen, cell-based, HEK293 M3R inducible RGS4, calcium flux; carbachol calcium flux Fluo4; hits give low values; B-score at 10 µM; actives 0.92% (n = 310,000); AID 463111, 2010;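 active = B-score of the integrated calcium signal more than 4 SD below the library mean, with starting fluorescence not abnormally high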;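 also: negative B-score means reduced calcium response which marks RGS4 activation or potentiation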
#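 Also added: carbachol at ECmax as muscarinic agonist stimulus; Assay system: HEK293 cells with stable M3R and inducible RGS4; Timing: overnight RGS4 induction, 30 min dye load 37 °C, 20 min compound RT; Measured by: Fluo4-AM (2 µM) calcium-flux fluorescence, kinetic read.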
# MrgX1 antag – antagonists of human MrgX1 receptor, primary screen, HEK293 cells, Fluo-4 calcium flux. Mas-related G-protein coupled receptor member X1 (Homo sapiens), Q96LB2. BAM8-22 antagonism; hits give low values. B-score at 10 µM. actives 1.3% (n = 310,000);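 active = calcium-response B-score plate-corrected more than 3 library SD below zero, starting fluorescence within 5 deviations, no agonist response on first addition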;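 also: peak minus trough fluorescence over baseline after final BAM8-22 challenge near maximal dose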
# Target sequence (Q96LB2 whole entry, looked up): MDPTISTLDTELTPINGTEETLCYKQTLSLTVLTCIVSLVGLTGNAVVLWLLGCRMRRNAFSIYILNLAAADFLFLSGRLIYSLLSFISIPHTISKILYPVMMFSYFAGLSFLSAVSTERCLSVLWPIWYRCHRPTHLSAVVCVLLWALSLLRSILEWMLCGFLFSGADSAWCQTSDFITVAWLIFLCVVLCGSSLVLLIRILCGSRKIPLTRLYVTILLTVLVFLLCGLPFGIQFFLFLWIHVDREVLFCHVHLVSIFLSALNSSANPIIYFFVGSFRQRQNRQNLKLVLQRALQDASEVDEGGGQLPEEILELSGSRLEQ
# MrgX1 allo act – positive allosteric modulators of MrgX1, primary screen, HEK293 cells, Fluo-4 calcium flux. FDSS; hits give high values. B-score at 10 µM. actives 0.63% (n = 310,000);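 active = plate-corrected calcium response at least 3 library SD above typical, normal starting fluorescence, not activating the receptor alone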;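 also: compound read alongside a low EC10 to EC30 dose of BAM8-22 agonist; peak minus trough fluorescence over baseline measured at the second addition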
# RGS4 block – RGS4 inhibitors, primary screen, cell-based, HEK293 M3R inducible RGS4, calcium flux | B-score at 10 µM | actives 0.45% (n = 310,000) | AID 463165, 2010 | Fluo-4 calcium flux; hits give high values; triggered by carbachol at its EC20 | Regulator of G-protein signaling 4 (Homo sapiens), P49798;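 active = B-score, a plate-corrected calcium signal, over three deviations above library mean, with baseline fluorescence within five deviations of library mean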;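 also: RGS4 expression induced by doxycycline in cells with stable M3 receptor; B-score is computed from the integrated fluorescence ratio over baseline after carbachol; higher B-score means a larger calcium signal and so more RGS4 inhibition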
# Target sequence (P49798 whole entry, looked up): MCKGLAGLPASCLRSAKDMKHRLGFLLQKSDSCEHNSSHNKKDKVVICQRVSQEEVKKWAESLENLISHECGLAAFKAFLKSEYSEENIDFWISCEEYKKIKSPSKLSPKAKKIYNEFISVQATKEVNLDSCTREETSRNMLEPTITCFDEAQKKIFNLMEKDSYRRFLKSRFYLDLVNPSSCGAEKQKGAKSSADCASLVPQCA
# MrgX1 agonist – agonists of human MrgX1 receptor, primary screen, HEK293 cells, Fluo-4 calcium flux. Fluo-4 calcium fluorescence, agonist mode; hits give high values. B-score at 10 µM. actives 0.44% (n = 310,000). AID 588627, 2011;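 active = calcium response B-score plate-corrected fluorescence ratio at least 3 library SD, with starting fluorescence B-score inside 5 SD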
#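 Material: MrgX1-expressing HEK293 cells / Dosing: compound as first of three additions / Incubation: overnight seeding, then 1 h dark dye loading / Signal: Fluo-4 NW calcium fluorescence / Evaluation: B-scored fluorescence response ratio / Benchmarks: positive and negative control wells on each plate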
# RGS4 inh valid – enhanced carbachol calcium response, M3R/RGS4 cells, RGS4 inhibitor project, cell-based, validation screen, HEK293 M3R/RGS4, calcium flux | calcium response, % at 10 µM | carbachol calcium Fluo-4 fluorescence; carbachol added at its EC20; 0 = buffer wells, 100 = carbachol control | actives 65% (n = 1,700) | shares compounds with RGS4 block;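 active = duplicate-averaged calcium response above the buffer-only control mean plus 5 SD of those controls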;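 also: integrated fluorescence ratio F max minus min over baseline F0; higher response in RGS4-induced cells means RGS4 inhibition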
# M3R Ca ctr – carbachol calcium response in non-induced M3R cells, confirmation, counter-screen for RGS4 inhibitor project, cell-based, HEK293 M3R | shares compounds with RGS4 block | carbachol calcium Fluo-4; submaximal (EC20) carbachol stimulus; buffer wells 0%, carbachol control wells 100% | activity (percent), % at 10 µM | actives 20% (n = 1,900) | AID 493000, 2010; call rule not given here;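 also: RGS4 induction absent so cells express M3R without RGS4; higher means more calcium signal and flags a non-specific hit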
# RGS4 inh ctr2 – second RGS4 inhibitor counter-screen in uninduced cells lacking carbachol. shares compounds with RGS4 block. calcium response (agonist-mode artifact), % at 10 µM. AID 493001. HEK293 M3R/RGS4 non-induced, Fluo-4 calcium, no carbachol; normalised: buffer wells 0%, carbachol wells 100%. actives 22% (n = 1,900);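 active = duplicate-averaged calcium rise in uninduced cells above buffer wells' mean plus 5 SD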
# Starred values were filed as active, the others as inactive; i = inactive; nt = no result shown.
SMILES,RGS4 act,MrgX1 antag,MrgX1 allo act,RGS4 block,MrgX1 agonist,RGS4 inh valid,M3R Ca ctr,RGS4 inh ctr2
COc1ccc(CCN=C(N)NS(=O)(=O)c2cccs2)cc1OC,i,i,i,i,i,nt,nt,nt
C=CCNC(=O)c1ccccc1NS(=O)(=O)c1ccccc1,i,i,i,i,i,nt,nt,nt
COc1ccccc1N1C(=O)S/C(=C\c2ccc(C)s2)C1=O,i,i,i,i,i,nt,nt,nt
Cc1cc(C(=O)Nc2ccccc2N2CCOCC2)ccc1[N+](=O)[O-],i,i,i,i,i,nt,nt,nt
COc1cc(/C=C/[N+](=O)[O-])ccc1OCc1cccc(C(=O)O)c1,i,nt,nt,71.6*,nt,173.5%*,57.0%*,8.0%*
Cc1ccc2nc(NNC(=O)c3ccc(S(=O)(=O)N4CCc5ccccc5C4)cc3)sc2c1,i,i,i,i,i,nt,i,i
NNC(=O)c1nc[nH]c1C(=O)Nc1ccccn1,i,i,i,14.7*,i,5.0%*,i,i
Nc1ccc(-c2cc(-c3cccc(N)c3)nc(-c3ccccc3)n2)cc1,i,i,i,i,i,i,i,i
CCN(CC)CCCN=Cc1c(-c2ccccc2)[nH]n(-c2nc3ccccc3s2)c1=O,i,i,i,i,i,nt,nt,nt
Cc1csc(NC(=O)CSCC(=O)O)c1-c1nc2ccccc2s1,i,i,i,10.7*,i,34.5%*,50.5%*,i
COc1cc(C(=O)OCC(=O)Nc2c(F)cccc2F)cc(OC)c1C,i,i,i,i,i,nt,nt,nt
Cc1cccc2cc(C#N)c(SCC#N)nc12,i,i,i,i,i,nt,nt,nt
CCCn1nc(C(=O)Nc2cc(C(=O)OC)ccc2C)c2ccccc2c1=O,i,i,i,i,i,nt,nt,nt
N#Cc1ccc(C2=NC(C(F)(F)F)(C(F)(F)F)c3c(n(Cc4ccco4)c(=O)[nH]c3=O)N2)cc1,i,i,i,6.1*,36.9*,13.0%*,i,16.5%*
COC(=O)c1cc(Oc2ccc(C(=O)OC)cc2N)cc(C(=O)OC)c1,i,i,i,i,i,nt,nt,nt
CC(=O)c1c(C)[nH]c(C(=O)/C(C#N)=C/c2cccc(C)c2)c1C,i,i,i,i,i,nt,nt,nt
CC1(C)CC(=O)C(C(C2=C(O)CC(C)(C)CC2=O)c2cccs2)C(=O)C1 (stereo not drawn),i,i,i,5.71*,i,24.5%*,58.5%*,i
CCCC(=O)Nc1ccc(C=C(C(C)=O)C(C)=O)cc1,i,i,i,16.5*,i,31.5%*,30.0%*,i
C[N+]1(CCCOC(=O)C2(c3ccccc3)CCCC2)CCOCC1,i,i,i,i,i,nt,nt,nt
NC12NC(=O)C3(O)C4C5CC(C6C5C3C61)C42 (stereo not drawn),i,i,i,i,i,nt,nt,nt
COc1ccccc1N1CCN(C(=O)c2oc3cc(C)c(C)cc3c2C)CC1,i,nt,nt,i,nt,nt,nt,nt
COC(=O)c1ccc(SCc2cnc(Cl)s2)cc1,i,i,i,i,i,nt,nt,nt
CCOc1cccc(-c2c(C(=O)N/N=C/c3ccoc3)nnn2-c2nonc2N)c1,i,i,i,i,i,i,i,i
Cc1c(C)c2ccc(OCC(=O)NCCc3c[nH]c4ccccc34)c(C)c2oc1=O,i,i,i,i,i,nt,nt,nt
CNC(=S)N1CCN(C(=O)C2CCCO2)CC1 (stereo not drawn),i,i,i,4.73*,i,i,i,i
SMILES,RGS4 act,MrgX1 antag,MrgX1 allo act,RGS4 block,MrgX1 agonist,RGS4 inh valid,M3R Ca ctr,RGS4 inh ctr2
CC(C(=O)N1c2ccccc2Sc2ccccc21)n1nnc(-c2cccs2)n1 (stereo not drawn),i,i,i,i,i,nt,nt,nt
Cc1nc2c(=O)n(C)c(=O)n(C)c2nc1Cl,i,i,i,11.9*,i,36.5%*,i,i
CC1CC(NC(=O)c2c(O)nc3sccn3c2=O)CC(C)(C)C1 (stereo not drawn),i,i,i,13.7*,i,22.0%*,48.5%*,i
O=C(CSc1nnc(NC2CCCCC2)s1)Nc1ccc2c(c1)C(=O)c1ccccc1C2=O,i,i,i,i,i,nt,nt,nt
NC(N)=NC(=O)c1nc(Cl)c(N)nc1N,i,i,i,i,i,nt,nt,nt
CCCCn1c(SCC(=O)NCc2ccco2)nc2ccc(N3CCOCC3)cc2c1=O,i,i,i,5.01*,i,i,i,i
CCCn1nnnc1SCC(=O)NCc1ccccc1,i,i,i,i,i,nt,nt,nt
Cn1nnc2cc(C(=O)Nc3ccc4ccccc4c3)ccc21,i,i,i,i,i,nt,nt,nt
CCOc1ccc(C(=O)Nc2nnc(NC(=S)Nc3ccccc3)s2)cc1,i,i,i,4.87*,i,10.0%*,i,i
CC(=O)OCCSc1c(-c2ccccc2)c2cc(Cl)ccc2[nH]c1=O,i,i,i,4.77*,i,13.5%*,i,i
Cc1ccc(Nc2nc(N)nc(CN3CCN(Cc4ccc5c(c4)OCO5)CC3)n2)cc1,i,i,i,i,i,i,i,i
